# Reference: ChEMBL document CHEMBL1124123, “Graphics computer-aided receptor mapping as a predictive tool for drug design: development of potent, selective, and stereospecific ligands for the 5-HT1A receptor” (J Med Chem, 1988)
# Legend:
# D(2) dopamine receptor [1] = biological target: T1, D(2) dopamine receptor (Rattus norvegicus, UniProt P61169); test: Binding affinity against Dopamine receptor D2 in rat brain membrane using [3H]domperidone as radioligand.
# [2] = biological target: T2, Serotonin 2 (5-HT2) receptor (Rattus norvegicus, UniProt P30994+P08909+P14842); test: Binding affinity towards 5-hydroxytryptamine 2 receptor in rat brain membrane using […] as a selective ligand.; type: cell membranes
# How it was run: (§1)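 5-HT2 sites in rat brain were labelled with [3H]ketanserin in a radioligand receptor binding assay.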
# [3] = biological target: T3, 5-hydroxytryptamine receptor 1B (Rattus norvegicus, UniProt P28564); test: Binding affinity against 5-HT1B receptor in rat brain membrane using [3H]-5-HT in the presence of 8-OH-DPAT.
# T3 sequence (P28564 whole entry): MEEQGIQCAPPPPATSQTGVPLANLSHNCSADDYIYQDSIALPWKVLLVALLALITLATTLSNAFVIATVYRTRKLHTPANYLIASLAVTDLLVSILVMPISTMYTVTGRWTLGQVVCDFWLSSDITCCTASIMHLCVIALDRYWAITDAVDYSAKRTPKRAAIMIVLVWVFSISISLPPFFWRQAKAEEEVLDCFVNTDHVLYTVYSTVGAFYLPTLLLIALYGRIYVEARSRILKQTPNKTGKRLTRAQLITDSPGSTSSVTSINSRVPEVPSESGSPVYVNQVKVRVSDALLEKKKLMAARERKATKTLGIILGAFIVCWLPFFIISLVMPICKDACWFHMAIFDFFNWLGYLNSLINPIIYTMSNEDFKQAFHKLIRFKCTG
# [4] = biological target: T4, Adrenergic receptor alpha-1 (Rattus norvegicus, UniProt P15823+P23944+P43140); test: Binding affinity against alpha-1 adrenergic receptor in rat brain membrane using […] as a selective ligand.; type: cell membranes
# T4 sequence (P15823 whole entry): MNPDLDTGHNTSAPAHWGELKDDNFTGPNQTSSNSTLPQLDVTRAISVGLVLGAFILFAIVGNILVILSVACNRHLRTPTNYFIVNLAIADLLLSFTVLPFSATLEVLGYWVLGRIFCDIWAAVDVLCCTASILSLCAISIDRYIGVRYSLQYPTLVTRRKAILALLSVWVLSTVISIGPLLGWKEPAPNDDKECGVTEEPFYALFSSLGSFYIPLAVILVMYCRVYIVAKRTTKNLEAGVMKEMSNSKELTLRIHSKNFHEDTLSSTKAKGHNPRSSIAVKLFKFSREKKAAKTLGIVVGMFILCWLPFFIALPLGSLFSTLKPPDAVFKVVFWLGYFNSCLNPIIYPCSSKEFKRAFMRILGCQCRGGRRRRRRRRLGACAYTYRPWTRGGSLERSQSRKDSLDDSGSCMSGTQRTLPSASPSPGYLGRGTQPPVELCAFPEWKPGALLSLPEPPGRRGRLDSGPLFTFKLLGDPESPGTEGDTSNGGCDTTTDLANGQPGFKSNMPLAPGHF
# T4 sequence (P23944 whole entry): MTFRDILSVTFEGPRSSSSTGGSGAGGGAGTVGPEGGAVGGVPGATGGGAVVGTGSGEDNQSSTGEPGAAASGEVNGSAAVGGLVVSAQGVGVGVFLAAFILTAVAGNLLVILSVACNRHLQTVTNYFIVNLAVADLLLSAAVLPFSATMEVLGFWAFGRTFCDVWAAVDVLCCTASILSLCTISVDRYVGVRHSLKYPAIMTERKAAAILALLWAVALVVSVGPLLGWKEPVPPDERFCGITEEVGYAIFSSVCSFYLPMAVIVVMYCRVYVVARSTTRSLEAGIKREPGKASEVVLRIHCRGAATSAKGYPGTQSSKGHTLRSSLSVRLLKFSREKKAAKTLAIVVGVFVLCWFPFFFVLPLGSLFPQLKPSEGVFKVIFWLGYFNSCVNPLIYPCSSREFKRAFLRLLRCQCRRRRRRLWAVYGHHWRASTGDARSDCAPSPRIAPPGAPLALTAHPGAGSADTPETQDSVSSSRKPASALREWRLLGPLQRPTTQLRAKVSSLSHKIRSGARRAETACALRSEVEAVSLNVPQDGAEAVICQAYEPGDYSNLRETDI
# T4 sequence (P43140 whole entry): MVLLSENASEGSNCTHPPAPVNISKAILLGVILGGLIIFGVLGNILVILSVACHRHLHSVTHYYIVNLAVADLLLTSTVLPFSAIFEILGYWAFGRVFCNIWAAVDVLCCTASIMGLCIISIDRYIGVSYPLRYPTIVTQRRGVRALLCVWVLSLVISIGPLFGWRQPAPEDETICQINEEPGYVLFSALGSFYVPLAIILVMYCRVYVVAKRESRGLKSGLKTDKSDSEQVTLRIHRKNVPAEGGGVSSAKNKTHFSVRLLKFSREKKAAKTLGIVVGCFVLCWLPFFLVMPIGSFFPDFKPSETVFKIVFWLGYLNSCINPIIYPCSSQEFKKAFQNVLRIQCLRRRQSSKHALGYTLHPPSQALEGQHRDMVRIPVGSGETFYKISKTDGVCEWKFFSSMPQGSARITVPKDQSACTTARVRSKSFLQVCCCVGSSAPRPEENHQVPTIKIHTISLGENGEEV
# How it was run: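 Alpha1-adrenergic binding in rat brain, using [3H]prazosin as the radioligand.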
# [5] = biological target: T5, Adrenergic receptor alpha-2 (Rattus norvegicus, UniProt P22086+P19328+P22909); test: Binding affinity against alpha-2 adrenergic receptor in rat brain membrane using […] as a selective ligand.; type: cell membranes
# T5 sequence (P22086 whole entry): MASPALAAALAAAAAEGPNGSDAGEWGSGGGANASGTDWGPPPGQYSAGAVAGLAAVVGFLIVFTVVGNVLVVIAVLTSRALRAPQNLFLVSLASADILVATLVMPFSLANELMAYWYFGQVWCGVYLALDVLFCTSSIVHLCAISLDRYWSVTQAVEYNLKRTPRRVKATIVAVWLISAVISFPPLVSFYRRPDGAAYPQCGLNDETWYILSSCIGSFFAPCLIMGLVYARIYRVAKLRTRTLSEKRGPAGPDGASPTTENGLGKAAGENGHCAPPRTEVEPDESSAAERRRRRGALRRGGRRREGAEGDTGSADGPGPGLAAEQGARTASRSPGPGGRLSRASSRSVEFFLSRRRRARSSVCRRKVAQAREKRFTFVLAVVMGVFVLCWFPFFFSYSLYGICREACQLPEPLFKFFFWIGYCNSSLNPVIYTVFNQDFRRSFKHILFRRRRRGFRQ
# T5 sequence (P19328 whole entry): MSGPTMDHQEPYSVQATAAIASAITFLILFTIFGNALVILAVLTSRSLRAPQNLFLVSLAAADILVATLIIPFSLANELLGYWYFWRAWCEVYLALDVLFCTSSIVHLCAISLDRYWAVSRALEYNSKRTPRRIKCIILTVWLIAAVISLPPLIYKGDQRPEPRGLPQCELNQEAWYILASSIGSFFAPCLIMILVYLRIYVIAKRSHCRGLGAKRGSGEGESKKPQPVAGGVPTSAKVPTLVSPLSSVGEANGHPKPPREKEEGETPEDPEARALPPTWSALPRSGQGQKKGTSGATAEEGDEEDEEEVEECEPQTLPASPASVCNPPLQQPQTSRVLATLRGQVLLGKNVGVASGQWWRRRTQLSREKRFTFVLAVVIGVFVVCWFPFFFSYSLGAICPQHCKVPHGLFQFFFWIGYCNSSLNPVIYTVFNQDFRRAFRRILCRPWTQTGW
# T5 sequence (P22909 whole entry): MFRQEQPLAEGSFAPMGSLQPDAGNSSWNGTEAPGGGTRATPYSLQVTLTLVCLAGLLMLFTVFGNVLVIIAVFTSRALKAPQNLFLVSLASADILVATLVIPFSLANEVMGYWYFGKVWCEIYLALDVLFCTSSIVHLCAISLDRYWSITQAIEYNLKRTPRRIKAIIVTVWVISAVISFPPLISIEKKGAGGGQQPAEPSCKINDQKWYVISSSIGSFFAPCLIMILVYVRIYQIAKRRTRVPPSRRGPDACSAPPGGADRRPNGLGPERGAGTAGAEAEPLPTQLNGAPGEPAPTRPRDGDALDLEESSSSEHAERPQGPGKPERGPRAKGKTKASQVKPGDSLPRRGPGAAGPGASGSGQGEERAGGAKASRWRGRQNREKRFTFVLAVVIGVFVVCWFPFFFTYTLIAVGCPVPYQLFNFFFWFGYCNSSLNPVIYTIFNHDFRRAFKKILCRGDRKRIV
# How it was run: (§2)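 Alpha2-adrenergic sites in rat brain were labelled with [3H]clonidine for radioligand binding.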
# [6] = biological target: T6, 5-hydroxytryptamine receptor 1A (Rattus norvegicus, UniProt P19327); test: Binding affinity towards 5-hydroxytryptamine 1A receptor in rat frontal cortex using [3H]8-OH-DPAT as a radioligand; type: tissue-based
# T6 sequence (P19327 whole entry): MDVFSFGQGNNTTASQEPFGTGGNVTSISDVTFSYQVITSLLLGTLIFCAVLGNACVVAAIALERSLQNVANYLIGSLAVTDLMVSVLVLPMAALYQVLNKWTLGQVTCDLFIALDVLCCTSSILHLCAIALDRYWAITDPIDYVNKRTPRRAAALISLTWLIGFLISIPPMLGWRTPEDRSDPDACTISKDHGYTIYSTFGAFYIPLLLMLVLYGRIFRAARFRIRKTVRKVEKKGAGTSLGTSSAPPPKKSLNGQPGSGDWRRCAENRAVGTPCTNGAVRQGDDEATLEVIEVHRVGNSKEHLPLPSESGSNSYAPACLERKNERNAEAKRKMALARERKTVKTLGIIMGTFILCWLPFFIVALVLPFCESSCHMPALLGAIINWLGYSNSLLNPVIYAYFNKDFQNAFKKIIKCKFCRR
# [7] = biological target: T6, 5-hydroxytryptamine receptor 1A; test: Binding affinity towards 5-hydroxytryptamine 1A receptor in rat brain membrane using [3H]8-OH-DPAT as a selective ligand.; type: cell membranes
# D(2) dopamine receptor [8] = biological target: T1, D(2) dopamine receptor; test: Binding affinity against Dopamine receptor D2 in rat brain membrane using [3H]-8-OH-DPAT as a selective ligand.; type: cell membranes; conditions: in the assay text read “[3H]domperidone as radioligand” for “[3H]-8-OH-DPAT as a selective ligand”
# How it was run: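 D2 receptor binding in rat brain, using [3H]domperidone as the radioligand.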
# [9] = biological target: T5, Adrenergic receptor alpha-2; test: Binding affinity against alpha-2 adrenergic receptor in rat brain membrane using […].; type: cell membranes
# How it was run: as §2
# [10] = biological target: T3, 5-hydroxytryptamine receptor 1B; test: Binding affinity against 5-HT1B receptor in rat frontal cortex using [3H]-5-HT in presence of 0.1 uM […]; type: tissue-based
# [11] = biological target: T2, Serotonin 2 (5-HT2) receptor; test: (§3) Binding affinity towards 5-hydroxytryptamine 2 receptor in rat frontal cortex using [3H]ketanserin as radioligand
# [12] = biological target: T3, 5-hydroxytryptamine receptor 1B; test: Binding affinity towards 5-HT1B receptor in rat brain membrane using [3H]8-OH-DPAT as a selective ligand.; type: cell membranes
# [13] = biological target: T2, Serotonin 2 (5-HT2) receptor; test: as §3; type: tissue-based
# How it was run: as §1
# T1 sequence (P61169 whole entry): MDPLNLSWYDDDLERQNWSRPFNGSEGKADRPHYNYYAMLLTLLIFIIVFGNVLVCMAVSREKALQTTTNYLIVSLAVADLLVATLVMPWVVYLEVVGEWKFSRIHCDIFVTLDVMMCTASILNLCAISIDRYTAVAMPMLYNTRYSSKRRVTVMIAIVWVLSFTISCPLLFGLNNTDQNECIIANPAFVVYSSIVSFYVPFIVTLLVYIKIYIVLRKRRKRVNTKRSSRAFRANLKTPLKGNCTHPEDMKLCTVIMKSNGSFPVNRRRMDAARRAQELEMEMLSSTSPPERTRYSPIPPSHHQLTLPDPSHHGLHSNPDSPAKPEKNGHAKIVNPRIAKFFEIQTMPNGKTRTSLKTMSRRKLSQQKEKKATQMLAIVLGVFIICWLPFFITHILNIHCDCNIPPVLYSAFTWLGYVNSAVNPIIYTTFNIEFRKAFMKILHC
Compound,Log IC50 [2],IC50 [3] [µM],Log IC50 [4],Log IC50 [5],IC50 [6] [µM],IC50 [7] [µM],IC50 (D(2) dopamine receptor [8]) [µM],other results
O=C1CC2(CCCC2)CC(=O)N1CCCCNCC1COc2c(ccc3ccccc23)O1 (stereo unspecified),-5.9,3.16,-5.2,< -5,0.794,,,IC50 (D(2) dopamine receptor [1]): 0.316 µM
O=C1CC2(CCCC2)CC(=O)N1CCCCNCC1COc2cc3ccccc3cc2O1 (stereo unspecified),,,-5.3,,,0.316,,
O=C1CC2(CCCC2)CC(=O)N1CCCCNC[C@@H]1COc2ccccc2O1,-6.1,5.01,-7.2,,,0.02,2.51,Log IC50 [9]: -6.2
O=C1CC2(CCCC2)CC(=O)N1CCCCNC[C@H]1COc2ccccc2O1,-6.7,0.794,-8,-6.3,0.000631,,0.0794,
O=C1CC2(CCCC2)CC(=O)N1CCCCNCC1COc2ccccc2O1 (stereo unspecified),-6.2,0.631,-7.8,-6.4,0.000794,,0.158,
O=C1CC2(CCCC2)CC(=O)N1CCCCNCC1COc2ccc3ccccc3c2O1 (stereo unspecified),-6.8,0.398,-6.1,< -5,0.00501,,0.158,
CSc1ccc2c(c1)[C@H](N1CCN(C)CC1)Cc1ccccc1S2,,,,,,0.851,,IC50 [10]: 3.24 µM; Log IC50 [11]: -8.25
CSc1ccc2c(c1)[C@@H](N1CCN(C)CC1)Cc1ccccc1S2,,,,,0.0955,,,IC50 [12]: 0.182 µM; Log IC50 [13]: -8.2
CCCN(CCC)C1CCc2cccc(O)c2C1 (stereo unspecified) [8-OH-DPAT],,,,,,,,Log IC50 [11]: -5
O=C(CCCN1CCC2(CC1)C(=O)NCN2c1ccccc1)c1ccc(F)cc1 [SPIPERONE],,,,,,0.123,,IC50 [10]: 1 µM
